Activity calls are given as the source filed them. The rule behind the calls is not given here.
Tests used:
Liver microsome [1] = test: Metabolic stability in rat liver microsomes at 1 uM after 5 to 30 mins; type: ADME
Cytochrome P450 1A2 = target: T1, Cytochrome P450 1A2 (Homo sapiens, UniProt P05177); test: Inhibition of human recombinant CYP1A2 after 30 mins; type: ADME; conditions: recombinant enzyme, 0.5 h
T1 sequence (P05177 whole entry): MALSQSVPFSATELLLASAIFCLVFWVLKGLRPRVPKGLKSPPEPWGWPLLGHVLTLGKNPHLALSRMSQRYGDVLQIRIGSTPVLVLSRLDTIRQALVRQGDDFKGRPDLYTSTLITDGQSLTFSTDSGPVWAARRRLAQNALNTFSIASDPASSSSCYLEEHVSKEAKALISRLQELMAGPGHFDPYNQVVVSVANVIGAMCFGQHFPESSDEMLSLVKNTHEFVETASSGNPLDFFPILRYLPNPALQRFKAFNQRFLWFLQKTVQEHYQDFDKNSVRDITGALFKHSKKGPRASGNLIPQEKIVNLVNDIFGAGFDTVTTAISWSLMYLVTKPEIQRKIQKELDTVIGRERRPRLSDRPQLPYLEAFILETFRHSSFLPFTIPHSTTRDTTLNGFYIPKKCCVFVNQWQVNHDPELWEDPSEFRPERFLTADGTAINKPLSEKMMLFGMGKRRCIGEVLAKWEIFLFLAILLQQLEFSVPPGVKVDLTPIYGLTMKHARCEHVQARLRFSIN

Cytochrome P450 2C9 = Cytochrome P450 2C9 (Homo sapiens, UniProt P11712); test: Inhibition of human recombinant CYP2C9 after 30 mins; type: ADME; conditions: recombinant enzyme, 0.5 h
Cytochrome P450 2C9, sequence (P11712 whole entry): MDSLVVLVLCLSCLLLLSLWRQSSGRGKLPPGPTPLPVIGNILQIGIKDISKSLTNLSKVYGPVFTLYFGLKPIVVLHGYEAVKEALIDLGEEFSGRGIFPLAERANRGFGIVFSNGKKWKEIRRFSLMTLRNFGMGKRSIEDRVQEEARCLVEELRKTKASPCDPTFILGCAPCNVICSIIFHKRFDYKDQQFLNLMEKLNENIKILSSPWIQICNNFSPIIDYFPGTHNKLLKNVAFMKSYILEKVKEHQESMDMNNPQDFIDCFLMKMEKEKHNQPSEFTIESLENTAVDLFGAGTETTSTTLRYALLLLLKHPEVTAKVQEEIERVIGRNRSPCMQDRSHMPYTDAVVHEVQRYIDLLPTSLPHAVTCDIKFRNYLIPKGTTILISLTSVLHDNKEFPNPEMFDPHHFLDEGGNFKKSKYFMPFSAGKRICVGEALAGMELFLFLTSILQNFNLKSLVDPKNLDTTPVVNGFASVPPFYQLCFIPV

HepG2 = test: Cytotoxicity against human HepG2 cells after 72 hrs; type: cell-based; conditions: hepg2, 72 h
[2] = target: Plasmepsin V (Plasmodium falciparum (isolate 3D7)) (UniProt Q8I6Z5); test: (§1) Inhibition of Plasmodium falciparum […] plasmepsin-5 using DABCYL-GNKRTLAQKQG-EDANS as substrate measured every 15 mins of 75 mins by fluorescence assay
Plasmepsin V (Plasmodium falciparum (isolate 3D7)), sequence (Q8I6Z5 whole entry, looked up): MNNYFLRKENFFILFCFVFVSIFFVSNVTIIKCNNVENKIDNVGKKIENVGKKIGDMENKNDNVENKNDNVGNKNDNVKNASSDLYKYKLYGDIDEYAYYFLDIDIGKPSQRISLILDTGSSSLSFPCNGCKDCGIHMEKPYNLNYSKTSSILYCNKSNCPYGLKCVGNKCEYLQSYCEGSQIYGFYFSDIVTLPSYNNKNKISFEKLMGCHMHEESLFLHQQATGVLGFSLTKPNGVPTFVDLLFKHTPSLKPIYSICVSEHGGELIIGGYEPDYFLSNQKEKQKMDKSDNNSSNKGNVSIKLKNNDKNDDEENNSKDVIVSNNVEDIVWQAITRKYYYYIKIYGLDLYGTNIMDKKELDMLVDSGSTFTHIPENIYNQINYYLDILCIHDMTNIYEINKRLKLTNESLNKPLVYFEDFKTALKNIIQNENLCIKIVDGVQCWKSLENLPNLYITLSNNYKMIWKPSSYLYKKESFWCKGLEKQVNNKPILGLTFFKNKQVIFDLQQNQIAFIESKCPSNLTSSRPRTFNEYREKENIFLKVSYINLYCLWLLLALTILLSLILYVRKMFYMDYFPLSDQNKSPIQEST

[3] = Selectivity ratio of IC50 for human BACE1 to IC50 for Plasmodium falciparum plasmepsin-2
Plasmodium chabaudi [4] = test: Antimalarial activity against Plasmodium chabaudi ASS infected in NIH mouse assessed as inhibition of parasitemia at 100 mg/kg, po qd for 4 days; type: functional; conditions: 96 h
Summary of the method: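 Mice infected with P. chabaudi were given oral doses once daily for four days, starting four hours after infection. Parasitemia was read on Day 4 postinoculation and expressed as percent inhibition of parasitemia.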

[5] = Metabolic stability in mouse liver microsomes at 1 uM after 5 to 30 mins; type: ADME, Microsome
Plasmodium falciparum [6] = test: Antimalarial activity against chloroquine and pyrimethamine-resistant Plasmodium falciparum Dd2 infected in […] after 48 hrs by SYBR Green I-based fluorescence method; type: functional; conditions: Dd2, 48 h
Cytochrome P450 2D6 = Cytochrome P450 2D6 (Homo sapiens, UniProt P10635); test: Inhibition of human recombinant CYP2D6 after 30 mins; type: ADME; conditions: recombinant enzyme, 0.5 h
Cytochrome P450 2D6, sequence (P10635 whole entry): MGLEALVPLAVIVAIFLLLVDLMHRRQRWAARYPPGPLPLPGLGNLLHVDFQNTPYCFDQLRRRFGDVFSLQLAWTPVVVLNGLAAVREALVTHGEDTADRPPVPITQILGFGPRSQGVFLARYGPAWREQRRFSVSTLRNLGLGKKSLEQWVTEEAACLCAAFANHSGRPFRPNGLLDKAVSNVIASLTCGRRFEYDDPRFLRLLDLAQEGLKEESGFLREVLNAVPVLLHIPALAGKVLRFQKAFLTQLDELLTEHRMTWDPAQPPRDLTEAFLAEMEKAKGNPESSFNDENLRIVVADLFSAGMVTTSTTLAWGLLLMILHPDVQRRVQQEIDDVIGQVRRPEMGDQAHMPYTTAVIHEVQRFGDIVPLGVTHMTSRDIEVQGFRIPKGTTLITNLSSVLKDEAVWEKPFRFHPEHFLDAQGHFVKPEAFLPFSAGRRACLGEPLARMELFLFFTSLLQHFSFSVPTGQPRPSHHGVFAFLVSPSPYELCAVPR

Cytochrome P450 3A4 = Cytochrome P450 3A4 (Homo sapiens, UniProt P08684); test: Inhibition of human recombinant CYP3A4 after 30 mins; type: ADME; conditions: recombinant enzyme, 0.5 h
Cytochrome P450 3A4, sequence (P08684 whole entry): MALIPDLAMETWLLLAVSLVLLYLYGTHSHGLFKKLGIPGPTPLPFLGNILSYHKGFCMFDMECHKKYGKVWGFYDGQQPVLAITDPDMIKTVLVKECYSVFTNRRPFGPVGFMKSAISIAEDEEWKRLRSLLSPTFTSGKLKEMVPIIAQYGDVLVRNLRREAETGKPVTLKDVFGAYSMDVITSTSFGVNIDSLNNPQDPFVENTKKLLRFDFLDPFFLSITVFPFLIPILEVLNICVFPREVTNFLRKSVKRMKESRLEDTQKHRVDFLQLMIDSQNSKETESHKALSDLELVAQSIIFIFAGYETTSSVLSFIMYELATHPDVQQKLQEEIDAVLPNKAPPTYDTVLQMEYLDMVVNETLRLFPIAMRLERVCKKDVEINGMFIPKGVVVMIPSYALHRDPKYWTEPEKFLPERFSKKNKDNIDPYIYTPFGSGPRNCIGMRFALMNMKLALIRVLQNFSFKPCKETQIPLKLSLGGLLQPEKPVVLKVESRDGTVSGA

Mus musculus = test: Toxicity in Plasmodium chabaudi ASS infected NIH mouse assessed as survival at 10 to 300 mg/kg, po qd for 4 days; type: organism-based; design: dose 10-300 mg/kg, route oral; conditions: in vivo, 96 h
[7] = Selectivity ratio of IC50 for human cathepsin E to IC50 for Plasmodium falciparum plasmepsin-2
Plasmodium falciparum [8] = test: Antimalarial activity against chloroquine-sensitive Plasmodium falciparum 3D7 infected in […] after 48 hrs by SYBR Green I-based fluorescence method; type: functional, organism-based
Plasmodium chabaudi [9] = test: Antimalarial activity against Plasmodium chabaudi ASS infected in NIH mouse assessed as inhibition of parasitemia at 150 to 300 mg/kg, po qd for 4 days; type: functional; conditions: dose mg/kg 150-300
Cytochrome P450 2C19 = Cytochrome P450 2C19 (Homo sapiens, UniProt P33261); test: Inhibition of human recombinant CYP2C19 after 30 mins; type: ADME; conditions: recombinant enzyme, 0.5 h
Cytochrome P450 2C19, sequence (P33261 whole entry): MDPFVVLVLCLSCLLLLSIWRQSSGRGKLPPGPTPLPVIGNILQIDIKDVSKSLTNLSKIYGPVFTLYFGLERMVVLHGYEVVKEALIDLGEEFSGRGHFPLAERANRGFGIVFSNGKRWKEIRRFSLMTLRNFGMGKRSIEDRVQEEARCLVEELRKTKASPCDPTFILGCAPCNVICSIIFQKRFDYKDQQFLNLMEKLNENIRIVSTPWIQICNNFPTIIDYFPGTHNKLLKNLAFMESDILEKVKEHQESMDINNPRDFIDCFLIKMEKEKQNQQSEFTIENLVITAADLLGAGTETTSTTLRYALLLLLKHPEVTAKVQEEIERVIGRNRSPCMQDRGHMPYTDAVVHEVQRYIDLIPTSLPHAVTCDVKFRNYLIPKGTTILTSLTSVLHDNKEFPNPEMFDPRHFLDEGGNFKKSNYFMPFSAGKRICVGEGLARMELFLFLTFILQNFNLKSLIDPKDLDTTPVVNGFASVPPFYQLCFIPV

[10] = Selectivity ratio of IC50 for human cathepsin D to IC50 for Plasmodium falciparum plasmepsin-2
Liver microsome [11] = test: Metabolic stability in human liver microsomes at 1 uM after 5 to 30 mins; type: ADME
Plasmodium falciparum [12] = test: Antimalarial activity against chloroquine-sensitive Plasmodium falciparum 3D7 infected in […] after 72 hrs by SYBR Green I-based fluorescence method; type: functional, organism-based; conditions: 3D7, 72 h
Plasmepsin V = Plasmepsin V (Plasmodium falciparum (isolate 3D7), UniProt Q8I6Z5); test: as §1
Plasmepsin V, sequence (Q8I6Z5 whole entry): as the sequence (Q8I6Z5 whole entry, looked up) above

Plasmodium falciparum [13] = test: Antimalarial activity against Plasmodium falciparum; type: functional, organism-based

COc1ccc(C2(c3ccc(OC)cc3)NC(=N)N(C3CCCCC3)C2=O)cc1
Stability (Liver microsome [1]): Stable
inhibition (INH) (Cytochrome P450 1A2): Not Active
inhibition (INH) (Cytochrome P450 2C9): Not Active
Activity (HepG2): Toxic
inhibition [2]: inactive
Ratio IC50 [3]: > 1000
inhibition in vivo at 100 mg/kg (Plasmodium chabaudi [4]): 89%
Stability [5]: Stable
IC50 (Plasmodium falciparum [6]): 480 nM
inhibition (INH) (Cytochrome P450 2D6): Not Active
inhibition (INH) (Cytochrome P450 3A4): Active
Activity (Mus musculus): Non-toxic
Ratio IC50 [7]: 300
inhibition (Plasmodium falciparum [8]): Active
inhibition (INH) (Plasmodium chabaudi [9]): 100%
inhibition (INH) (Cytochrome P450 2C19): Not Active
Ratio IC50 [10]: > 1000
Stability (Liver microsome [11]): Stable
IC50 (Plasmodium falciparum [12]): 463 nM

CCC(CN1C(=N)NC(c2ccccc2)(c2ccccc2)C1=O)c1ccccc1 (racemic)
IC50 (Plasmepsin V): 977 nM
IC50 (Plasmodium falciparum [13]): 140 nM
IC50 (Plasmodium falciparum [12]): 2760 nM

Reference: ChEMBL document CHEMBL3108756, “Evaluation of aminohydantoins as a novel class of antimalarial agents” (ACS Med Chem Lett, 2014)
